ChEMBL document CHEMBL1221342, “Synthesis and in vitro antitumor activity of new 4,5-dihydropyrazole derivatives” (Bioorg Med Chem, 2010)

Tests used:
CCRF-CEM = assay: Growth inhibition of human CCRF-CEM cells after 48 hrs by SRB assay; type: functional; conditions: for TGI: read-out: pTGI (converted)
Summary of the method: (§1)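 NCI 60-cell-line screen. Cells grown in RPMI1640 with 5% fetal calf serum and 2 mM L-glutamine, with inoculum density set by cell line. Preincubated 24 h, then given compound in DMSO at 10^-4 to 10^-8 M (five 10-fold steps) for 48 h continuous exposure. Growth measured by SRB protein assay. GI50, TGI and LC50 reported as –log molar.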

HL-60(TB) = assay: Growth inhibition of human HL-60(TB) cells after 48 hrs by SRB assay; type: functional; conditions: HL-60, 48 h; for TGI: read-out: pTGI (converted)
Summary of the method: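 NCI 60-cell-line screen: cells grown in RPMI1640 with 5% fetal calf serum and 2 mM L-glutamine, preincubated 24 h, then exposed to compound in DMSO at five concentrations (10^-4 to 10^-8 M) for 48 h continuous exposure. Growth estimated by sulforhodamine B protein assay; reported as pGI50 (-log molar concentration inhibiting net cell growth by 50%).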

MOLT-4 = assay: Growth inhibition of human MOLT4 cells after 48 hrs by SRB assay; type: functional; conditions: MOLT-4, 48 h; for TGI: read-out: pTGI (converted); summary of the method: as §1
SR = assay: Growth inhibition of human SR cells after 48 hrs by SRB assay; type: functional; conditions: for TGI: read-out: pTGI (converted); summary of the method: as §1
EKVX = assay: Growth inhibition of human EKVX cells after 48 hrs by SRB assay; type: functional; conditions: for TGI: read-out: pTGI (converted); summary of the method: as §1
NCI-H460 [1] = assay: Growth inhibition of human NCI-H460 cells after 48 hrs by SRB assay; type: functional; conditions: NCI-H460, 48 h; for TGI: read-out: pTGI (converted); summary of the method: as §1
HCT-116 = assay: Growth inhibition of human HCT116 cells after 48 hrs by SRB assay; type: functional; conditions: HCT-116, 48 h; for TGI: read-out: pTGI (converted); summary of the method: as §1
HCT-15 = assay: Growth inhibition of human HCT15 cells after 48 hrs by SRB assay; type: functional; conditions: HCT-15, 48 h; summary of the method: as §1
KM12 = assay: Growth inhibition of human KM12 cells after 48 hrs by SRB assay; type: functional; conditions: KM12, 48 h; for TGI: read-out: pTGI (converted); summary of the method: as §1
SW-620 = assay: Growth inhibition of human SW620 cells after 48 hrs by SRB assay; type: functional; conditions: SW-620, 48 h; for TGI: read-out: pTGI (converted); summary of the method: as §1
SF-268 = assay: Growth inhibition of human SF268 cells after 48 hrs by SRB assay; type: functional; conditions: SF-268, 48 h; for TGI: read-out: pTGI (converted); summary of the method: as §1
SF-539 = assay: Growth inhibition of human SF539 cells after 48 hrs by SRB assay; type: functional; conditions: SF-539, 48 h; for TGI: read-out: pTGI (converted); summary of the method: as §1
SNB-75 = assay: Growth inhibition of human SNB75 cells after 48 hrs by SRB assay; type: functional; conditions: SNB-75, 48 h; for TGI: read-out: pTGI (converted); summary of the method: as §1
U-251 = assay: Growth inhibition of human U251 cells after 48 hrs by SRB assay; type: functional; conditions: U-251, 48 h; for TGI: read-out: pTGI (converted); summary of the method: as §1
Malme-3M = assay: Growth inhibition of human MALME-3M cells after 48 hrs by SRB assay; type: functional; conditions: for TGI: read-out: pTGI (converted); summary of the method: as §1
SK-MEL-2 = assay: Growth inhibition of human SK-MEL-2 cells after 48 hrs by SRB assay; type: functional; conditions: SK-MEL-2, 48 h; for TGI: read-out: pTGI (converted); summary of the method: as §1
MDA-MB-435 = assay: Growth inhibition of human MDA-MB-435 cells after 48 hrs by SRB assay; type: functional; conditions: MDA-MB-435, 48 h; for TGI: read-out: pTGI (converted); summary of the method: as §1
SK-MEL-5 = assay: Growth inhibition of human SK-MEL-5 cells after 48 hrs by SRB assay; type: functional; conditions: SK-MEL-5, 48 h; for TGI: read-out: pTGI (converted); summary of the method: as §1
UACC-62 = assay: Growth inhibition of human UACC62 cells after 48 hrs by SRB assay; type: functional; conditions: UACC-62, 48 h; for TGI: read-out: pTGI (converted); summary of the method: as §1
OVCAR-4 = assay: Growth inhibition of human OVCAR4 cells after 48 hrs by SRB assay; type: functional; conditions: OVCAR-4, 48 h; for TGI: read-out: pTGI (converted); summary of the method: as §1
NCI/ADR-RES = assay: Growth inhibition of human NCI/ADR-RES cells after 48 hrs by SRB assay; type: functional; conditions: for TGI: read-out: pTGI (converted); summary of the method: as §1
SK-OV-3 = assay: Growth inhibition of human SKOV3 cells after 48 hrs by SRB assay; type: functional; conditions: SK-OV-3, 48 h; for TGI: read-out: pTGI (converted); summary of the method: as §1
786-0 = assay: Growth inhibition of human 786-0 cells after 48 hrs by SRB assay; type: functional; conditions: 786-0, 48 h; for TGI: read-out: pTGI (converted); summary of the method: as §1
A498 = assay: Growth inhibition of human A498 cells after 48 hrs by SRB assay; type: functional; conditions: A498, 48 h; for TGI: read-out: pTGI (converted); summary of the method: as §1
RXF 393 = assay: Growth inhibition of human RXF393 cells after 48 hrs by SRB assay; type: functional; conditions: RXF 393, 48 h; for TGI: read-out: pTGI (converted); summary of the method: as §1
TK-10 = assay: Growth inhibition of human TK10 cells after 48 hrs by SRB assay; type: functional; conditions: TK-10, 48 h; for TGI: read-out: pTGI (converted); summary of the method: as §1
UO-31 = assay: Growth inhibition of human UO31 cells after 48 hrs by SRB assay; type: functional; conditions: UO-31, 48 h; for TGI: read-out: pTGI (converted); summary of the method: as §1
PC-3 = assay: Growth inhibition of human PC3 cells after 48 hrs by SRB assay; type: functional; conditions: PC-3, 48 h; for TGI: read-out: pTGI (converted); summary of the method: as §1
DU-145 = assay: Growth inhibition of human DU145 cells after 48 hrs by SRB assay; type: functional; conditions: DU-145, 48 h; for TGI: read-out: pTGI (converted); summary of the method: as §1
MCF7 = assay: Growth inhibition of human MCF7 cells after 48 hrs by SRB assay; type: functional; conditions: MCF7, 48 h; for TGI: read-out: pTGI (converted); summary of the method: as §1
[2] = Growth inhibition of human Hs 578T cells after 48 hrs by SRB assay; type: functional; conditions: for TGI: read-out: pTGI (converted); summary of the method: as §1
BT-549 = assay: Growth inhibition of human BT549 cells after 48 hrs by SRB assay; type: functional; conditions: BT-549, 48 h; for TGI: read-out: pTGI (converted); summary of the method: as §1
T47D = assay: Growth inhibition of human T47D cells after 48 hrs by SRB assay; type: functional; conditions: for TGI: read-out: pTGI (converted); summary of the method: as §1
MDA-MB-468 = assay: Growth inhibition of human MDA-MB-468 cells after 48 hrs by SRB assay; type: functional; conditions: MDA-MB-468, 48 h; for TGI: read-out: pTGI (converted); summary of the method: as §1
NCI-H460 [3] = assay: Cytotoxicity against human NCI-H460 cells after 72 hrs by SRB assay; type: functional, cell-based; conditions: NCI-H460, 72 h
Summary of the method: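 NCI-H460 (ATCC) cells seeded in 96-well plates in growth medium. Scalar drug concentrations added 24 h after plating, then 72 h exposure. Surviving cells stained with sulforhodamine B, OD read at 570 nm. IC50 (50% growth inhibition) fitted from dose–response curves. Mean ± SE of at least three independent experiments.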

## COc1cc(C2CC(c3ccc(N(C)C)cc3)=NN2C(C)=O)cc(OC)c1OC (stereo unspecified)
CCRF-CEM
  GI50: 2510 nM
  TGI: > 100000 nM
HL-60(TB)
  GI50: 1000 nM
  TGI: 6310 nM
MOLT-4
  GI50: 3160 nM
  TGI: > 100000 nM
SR
  GI50: 631 nM
  TGI: > 100000 nM
EKVX
  GI50: 5010 nM
  TGI: > 100000 nM
NCI-H460 [1]
  GI50: 631 nM
  TGI: > 100000 nM
HCT-116
  GI50: 501 nM
  TGI: 20000 nM
HCT-15
  GI50: 631 nM
KM12
  GI50: 794 nM
  TGI: 31600 nM
SW-620
  GI50: 501 nM
  TGI: > 100000 nM
SF-268
  GI50: 2510 nM
  TGI: > 100000 nM
SF-539
  GI50: 1000 nM
  TGI: 5010 nM
SNB-75
  GI50: 794 nM
  TGI: > 100000 nM
U-251
  GI50: 631 nM
  TGI: > 100000 nM
Malme-3M
  GI50: > 100000 nM
  TGI: > 100000 nM
SK-MEL-2
  GI50: 7940 nM
  TGI: > 100000 nM
MDA-MB-435
  GI50: 200 nM
  TGI: 631 nM
SK-MEL-5
  GI50: 631 nM
  TGI: 12600 nM
UACC-62
  GI50: 631 nM
  TGI: > 100000 nM
OVCAR-4
  GI50: 3980 nM
  TGI: > 100000 nM
NCI/ADR-RES
  GI50: 316 nM
  TGI: 1260 nM
SK-OV-3
  GI50: 3980 nM
  TGI: > 100000 nM
786-0
  GI50: 1260 nM
  TGI: 63100 nM
A498
  GI50: 2510 nM
  TGI: 20000 nM
RXF 393
  GI50: 1580 nM
  TGI: 5010 nM
TK-10
  GI50: 12600 nM
  TGI: > 100000 nM
UO-31
  GI50: 2510 nM
  TGI: > 100000 nM
PC-3
  GI50: 501 nM
  TGI: > 100000 nM
DU-145
  GI50: 2000 nM
  TGI: 12600 nM
MCF7
  GI50: 398 nM
  TGI: > 100000 nM
[2]
  GI50: 398 nM
  TGI: 3160 nM
BT-549
  GI50: 2510 nM
  TGI: > 100000 nM
T47D
  GI50: 6310 nM
  TGI: > 100000 nM
MDA-MB-468
  GI50: 1580 nM
  TGI: > 100000 nM
NCI-H460 [3]
  IC50: 1800 nM

## CCN(CC)c1ccc(C2=NN(C(C)=O)C(c3cc(OC)c(OC)c(OC)c3)C2)cc1 (stereo unspecified)
CCRF-CEM
  GI50: 316 nM
  TGI: 1000 nM
HL-60(TB)
  GI50: 126 nM
  TGI: 501 nM
MOLT-4
  GI50: 251 nM
  TGI: 3160 nM
SR
  GI50: 63.1 nM
  TGI: 631 nM
EKVX
  GI50: 398 nM
  TGI: 2510 nM
NCI-H460 [1]
  GI50: 398 nM
  TGI: 2000 nM
HCT-116
  GI50: 316 nM
  TGI: 12600 nM
HCT-15
  GI50: 398 nM
KM12
  GI50: 316 nM
  TGI: 12600 nM
SW-620
  GI50: 316 nM
  TGI: 15800 nM
SF-268
  GI50: 794 nM
  TGI: 20000 nM
SF-539
  GI50: 316 nM
  TGI: 631 nM
SNB-75
  GI50: 251 nM
  TGI: 631 nM
U-251
  GI50: 398 nM
  TGI: 12600 nM
Malme-3M
  GI50: 200 nM
  TGI: 25100 nM
SK-MEL-2
  GI50: 501 nM
  TGI: 39800 nM
MDA-MB-435
  GI50: 158 nM
  TGI: 398 nM
SK-MEL-5
  GI50: 398 nM
  TGI: 3980 nM
UACC-62
  GI50: 316 nM
  TGI: 12600 nM
OVCAR-4
  GI50: 631 nM
  TGI: 25100 nM
NCI/ADR-RES
  GI50: 200 nM
  TGI: 501 nM
SK-OV-3
  GI50: 398 nM
  TGI: 15800 nM
786-0
  GI50: 501 nM
  TGI: 12600 nM
A498
  GI50: 316 nM
  TGI: 2510 nM
RXF 393
  GI50: 398 nM
  TGI: 2510 nM
TK-10
  GI50: 398 nM
  TGI: 20000 nM
UO-31
  GI50: 398 nM
  TGI: 15800 nM
PC-3
  GI50: 316 nM
  TGI: 12600 nM
DU-145
  GI50: 398 nM
  TGI: 2000 nM
MCF7
  GI50: 316 nM
  TGI: 10000 nM
[2]
  GI50: 316 nM
  TGI: 25100 nM
BT-549
  GI50: 631 nM
  TGI: 5010 nM
T47D
  GI50: 200 nM
  TGI: 20000 nM
MDA-MB-468
  GI50: 251 nM
  TGI: 631 nM
NCI-H460 [3]
  IC50: 980 nM
